Source: PubChem
Ecoli tolC = growth inhibitors of E. coli BW25113 tolC mutant; OD615; growth inhibition, % at 10 µM (by protocol); actives 2.2% (n = 65,000); AID 573;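 active means growth inhibition at or above a cutoff equal to the mean over every tested compound plus 3 SD, cut at about 60% in these data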;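 further: growth measured after 20 h incubation at 37 °C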
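Material: E. coli BW25113 ΔtolC::kan, tolC deletion mutant strain. Measure: percent growth inhibition. Schedule: 37 °C, 20 h exposure. Doses: single-point testing at 10 µM. Signal: A615 absorbance measurement. Buffer or medium: kanamycin-containing LB broth (50 µg/mL).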
AP ELISA ortho = alternative pathway complement inhibition, orthogonal assay. inhibition, % at 5 µM. Human serum alternative complement pathway, LPS-coated ELISA, C3 deposition; tested in compound mixtures. actives 0.08% (n = 62,000);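 active means inhibition above 30% in each of the two pooled mixtures holding the compound, so the lower value exceeds 30%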;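 further: 0% = serum in Mg-EGTA without compound and 100% = EDTA serum blank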
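Test system: human serum alternative complement pathway, C3 deposition on LPS-coated wells; also added: Plate-bound LPS; doses: 5 µM per compound in ten-compound mixtures; schedule: 1 h at 37 °C; detection: Anti-C3 ELISA, OD 450 nm; evaluation: percent inhibition of C3 deposition onto LPS; repeats: two pool placements per compound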
MMP-13 inhibitor = inhibitors of human MMP13 | actives 0.07% (n = 65,000) | P45452 | MMP-13 fTHP FRET cleavage, Mca fluorescence | inhibition, % at 4 µM;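 active means inhibition above the mean of compound-free control plate wells plus 3 SD, cut at about 14% in these data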;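 further: 0% = DMSO wells and 100% = wells with reference MMP-13 inhibitor after basal subtraction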
BAP1 inh = inhibitors of human BAP1 deubiquitinase | Q92560 | recombinant BAP1, Ub-AMC hydrolysis fluorescence kinetic; hits give low values | actives 0.48% (n = 72,000) | calls only at 20 µM;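 active means activity remaining at or below 50% of control, provided the compound also passes the data quality filters; inactive means the rest, including low values that fail the filters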;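 further: 100% = DMSO wells rate and 0% = substrate alone blank rate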
Target sequence (Q92560 whole entry, looked up): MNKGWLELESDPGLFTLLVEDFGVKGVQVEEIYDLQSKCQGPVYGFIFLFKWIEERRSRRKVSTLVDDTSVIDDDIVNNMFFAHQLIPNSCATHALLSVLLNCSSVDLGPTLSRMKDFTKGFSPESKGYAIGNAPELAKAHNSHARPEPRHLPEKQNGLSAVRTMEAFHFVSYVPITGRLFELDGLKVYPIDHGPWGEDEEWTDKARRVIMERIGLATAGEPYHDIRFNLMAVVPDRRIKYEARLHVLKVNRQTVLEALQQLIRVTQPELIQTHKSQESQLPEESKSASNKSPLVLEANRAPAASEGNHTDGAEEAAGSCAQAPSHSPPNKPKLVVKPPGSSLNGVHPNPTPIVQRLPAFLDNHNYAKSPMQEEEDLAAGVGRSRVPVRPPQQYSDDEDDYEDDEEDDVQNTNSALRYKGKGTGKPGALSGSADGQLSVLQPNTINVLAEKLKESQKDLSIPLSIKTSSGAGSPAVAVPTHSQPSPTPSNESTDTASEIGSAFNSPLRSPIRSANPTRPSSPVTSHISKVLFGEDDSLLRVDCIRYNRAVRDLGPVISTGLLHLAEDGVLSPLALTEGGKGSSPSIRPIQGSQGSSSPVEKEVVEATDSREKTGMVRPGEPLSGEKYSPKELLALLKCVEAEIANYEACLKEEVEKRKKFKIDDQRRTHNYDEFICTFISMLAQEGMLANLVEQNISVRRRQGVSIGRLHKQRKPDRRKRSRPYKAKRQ
Ecoli WT expand = growth inhibitors of E. coli BW25113 wild type; OD600 absorbance; growth inhibition, % at 100 µM; actives 0.15% (n = 98,000); AID 710;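 active means growth inhibition above about 50% at one test dose, limit read from the data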;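 further: growth measured after 20 h incubation at 37 °C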
E coli RNAP = Escherichia coli RNA polymerase inhibition | inhibition, %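 (tested at 10 µM)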 | E. coli RNA polymerase, fluorescence transcription assay | P0A8V2 | actives 0.2% (n = 62,000); in the data active means inhibition above about 20%;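 further: 0% = enzyme without compound and 100% = no enzyme blank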
An asterisk follows results filed as active; i = inactive; / = not tested or not shown; + = active, no number. The sample as a whole holds a higher share of hits than the screen did.

SMILES	Ecoli tolC	AP ELISA ortho	MMP-13 inhibitor	BAP1 inh	Ecoli WT expand	E coli RNAP
Cc1ccc(OCc2nc(C#N)c(N3CCN(Cc4ccccc4)CC3)o2)cc1	63.5*	-36.0	0.8	i	-17.0	3.9
Cc1cc(OC(=O)c2ccccc2)cc2c(=O)c3ccccc3sc12	/	/	/	i	/	/
COc1ccc(OCC(O)CNc2ccc(Br)cc2)cc1 (centres undefined)	73.2*	5.2	5.7	i	31.0	-0.1
O=C(Nc1nnc(-c2ccccc2)o1)c1ccc(Cl)cc1	98.5*	1.3	4.7	i	49.0	/
N#Cc1c(NC(=O)c2ccc(Br)o2)n(-c2ccccc2)c2nc3ccccc3nc12	61.7*	11.6	-85.3	i	/	1.4
C=C(C)Cn1c(N2CCC(Cc3ccccc3)CC2)nc2c1c(=O)[nH]c(=O)n2C	91.9*	/	-0.6	/	-7.0	/
O=C1c2ccc([N+](=O)[O-])cc2C(=O)N1C1C(=O)N(c2ccc(Br)cc2)C1c1ccc2c(c1)OCO2 (centres undefined)	/	/	/	i	/	/
CCCn1c(SCC(=O)Nc2ccccc2N2CCCCC2)nc2c1c(=O)n(C)c(=O)n2C	64.8*	-0.7	-11.4	i	-12.0	9.1
COc1ccc(C(=O)Nc2ccc(-c3nc4ncccc4o3)cc2)cc1OC	/	/	/	i	/	/
COc1ccc(CNC(=O)c2cc(-c3ccccc3OC)on2)cc1	69.3*	0.6	-3.5	i	-2.0	3.1
CC(C)(C)c1ccc(S(=O)(=O)N2CCN(C(c3ccccc3)c3ccccc3)CC2)cc1	/	/	/	i	/	/
CCC(Sc1nnc(-c2ccc(C)c(Cl)c2)n1CC)C(=O)Nc1nccs1 (centres undefined)	81.0*	-0.1	0.9	i	14.0	6.6
Cc1ccccc1OCCCN1C(=O)C(=O)c2cccc(C)c21	100.0*	13.1	2.9	i	4.0	5.9
Cc1c(NC(=O)Nc2ccc(Cl)c(Cl)c2)c(=O)n(-c2ccccc2)n1C	100.0*	3.0	-2.8	i	13.0	/
C=CCc1cc(OC)ccc1OCC(O)CN1CCN(c2ccc(OC)cc2)CC1 (centres undefined)	26.1	9.0	-8.1	i	12.0	-8.8
COc1ccccc1-c1cc(C(=O)NCc2ccccc2)no1	80.2*	8.9	-3.4	i	-10.0	3.2
CCCc1c(C(=O)OCC)[nH]c2c1C(=O)CCC2	46.2	22.8	-1.0	i	2.0	2.1
CCOC(=O)N/N=C\c1ccc([N+](=O)[O-])o1	/	/	/	/	100.0*	/
COc1ccccc1-c1cc(C(=O)NCc2ccc(F)cc2)no1	91.7*	28.7	-2.6	i	-10.0	3.3
NC(=O)c1cc2cc([N+](=O)[O-])ccc2oc1=Nc1cccc(F)c1	/	/	/	i	/	/
CCCOc1ccc(C2Oc3ccccc3C3CC(c4ccccc4)=NN32)cc1 (centres undefined)	/	/	/	i	/	/
Cn1c(CSc2nc3ccccc3s2)n[nH]c1=S	29.3	3.5	1.2	i	17.0	4.0
Oc1cccc(Oc2ccccc2)c1	/	/	/	i	/	/
O=C(Nc1ccc(Br)cc1)c1nc[nH]c1C(=O)O	/	/	/	i	/	/
CSc1nc2ccc(NS(=O)(=O)c3ccc(Cl)s3)cc2s1	99.3*	6.4	9.7	i	27.0	9.3
SMILES	Ecoli tolC	AP ELISA ortho	MMP-13 inhibitor	BAP1 inh	Ecoli WT expand	E coli RNAP
Clc1ccccc1CSc1nnc(-c2ccccn2)n1Cc1ccco1	91.5*	-2.5	3.1	/	-6.0	4.8
O=c1cc(O)c2c(=O)n3c4c(cccc4c2o1)CCC3	95.8*	12.7	0.6	i	/	-4.2
CCOC(=O)N/N=C/c1ccc(F)cc1	/	/	/	/	11.0	/
CSc1ccc(S(=O)(=O)Nc2ccc(N3CCOCC3)c(Cl)c2)cc1	100.0*	-2.6	-0.8	i	-4.0	11.0
O=C(Nc1nnc(Cc2ccccc2)s1)c1ccccc1I	/	/	/	i	/	/
CCOC(=O)c1c(-c2ccccc2)csc1NC(=O)CSc1nc2ccccc2o1	/	/	/	i	/	/
CCCCOc1ccc(C(=O)NCc2n[nH]c(=S)n2-c2cccc(C)c2)cc1	/	/	/	i	/	/
CC1=C(C(=O)OCCc2ccccc2)C(c2cccc([N+](=O)[O-])c2)C2=C(CC(c3ccccc3)CC2=O)N1 (centres undefined)	/	/	/	i	/	/
COC(=O)c1ccccc1NC(=O)N1c2ccccc2CC1C (centres undefined)	95.0*	-2.8	2.2	i	-1.0	-0.2
Nc1c(C(=O)NCc2ccc3c(c2)OCO3)c2nc3ccccc3nc2n1CCCN1CCOCC1	95.0*	13.0	-194.2	i	0.0	-3.7
CCCCOc1cc(C)nc(NCc2ccccc2)n1	66.8*	-2.0	3.3	i	5.0	0.9
CC(C)Cn1c(N(C)C)nc2c1c(=O)[nH]c(=O)n2C	/	/	/	i	/	/
N#Cc1c(N=Cc2cccc3ccccc23)sc2c1CCCC2	/	/	/	i	/	/
COc1ccc(CNC(=O)c2cc(-c3ccco3)on2)cc1	-23.2	16.8	-1.7	i	-8.0	-1.1
Clc1cccc(CSc2nnc(-c3cccnc3)n2Cc2ccco2)c1	/	37.3*	-2.3	i	12.0	8.8
Cc1cccc2c1N(CCCOc1ccccc1)C(=O)C2=O	/	/	/	/	7.0	/
Cc1ccc(C(=O)Nc2ccc(S(=O)(=O)O)c3cc(S(=O)(=O)O)cc(S(=O)(=O)O)c23)cc1NC(=O)c1cccc(NC(=O)Nc2cccc(C(=O)Nc3cc(C(=O)Nc4ccc(S(=O)(=O)O)c5cc(S(=O)(=O)O)cc(S(=O)(=O)O)c45)ccc3C)c2)c1	/	/	/	+	/	/
Cn1c(CSc2nc3ccccc3s2)nc2ccccc21	71.9*	-19.1	7.4	i	-7.0	4.8
O=C(Oc1ccc2ccc(=O)oc2c1)c1cccc([N+](=O)[O-])c1	/	/	/	i	/	/
Cc1cc(=O)[nH]c(SCCOc2ccccc2)n1	/	/	/	i	/	/
O=C(Nc1ccccc1)c1cc(N2CCOCC2)nc2ccccc12	6.5	/	-20.5	i	-9.0	7.5
O=C1c2ccccc2-c2cc(Cl)nc3ccc(Nc4ccccc4)c1c23	/	/	/	i	/	/
COc1ccc(NC(=O)c2cc3c(=O)n(C)c4ccccc4c3n2C)cc1OC	75.2*	0.5	5.5	i	-3.0	6.4
Cc1ccc(-c2csc3ncnc(Sc4nnc(CN5CCCCCC5=O)o4)c23)cc1	60.8*	4.1	2.9	i	5.0	6.8
O=C(CSc1nnnn1-c1ccc2c(c1)OCCO2)Nc1nc2c(s1)CCCC2	15.3	4.7	3.8	i	-2.0	6.4
